Experimental data published in ChEMBL document CHEMBL3286203, “Reactive oxygen species (ROS) inducible DNA cross-linking agents and their effect on cancer cells and normal lymphocytes” (J Med Chem, 2014).
Calls of active or inactive are those of the source. The rule behind the calls is not given here.

Key:
[1] = Induction of [32P]-labeled 49-mer oligonucleotide duplex DNA 12 interstrand cross-linking (unknown origin) at purine nucleotide site using compound radiolabeled at 5' of 12b at 90 deg C after 30 mins by PAGE in presence of piperidine
[2] = Induction of [32P]-labeled 49-mer oligonucleotide duplex DNA 12 interstrand cross-linking (unknown origin) at purine nucleotide site using compound radiolabeled at 3' of 12a at 90 deg C after 30 mins by PAGE in presence of piperidine
[3] = Induction of [32P]-labeled 49-mer oligonucleotide duplex DNA 12 interstrand cross-linking (unknown origin) at purine nucleotide site using compound radiolabeled at 3' of 12a in phosphate buffer at pH 7 at 90 degC after 30 mins by PAGE
[4] = test system: SR; experiment: Cytotoxicity against human SR cells after 48 hrs by SRB assay; format: functional
In short: (§1)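 GI50 from the NCI-60 DTP human tumour line screen. Lines grown in RPMI 1640 with 5% fetal bovine serum and 2 mM L-glutamine, plated at 5000–40 000 cells/well according to doubling time. Incubated 48 h at 37 °C, 5% CO2.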

[5] = test system: SK-MEL-28; experiment: Cytotoxicity against human SK-MEL-28 cells after 48 hrs by SRB assay; format: functional; settings: SK-MEL-28, 48 h
In short: (§2)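 GI50 from the NCI Developmental Therapeutics Program in vitro human tumor cell screen. Cell lines were maintained in RPMI 1640 with 5% fetal bovine serum and 2 mM L-glutamine. They were seeded at 5000–40 000 cells/well, depending on each line's doubling time, then exposed to drug for 48 h at 37 °C, 5% CO2.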

[6] = test system: DU-145; experiment: Cytotoxicity against human DU145 cells after 48 hrs by SRB assay; format: functional; settings: DU-145, 48 h
In short: (§3)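 GI50 was determined in the NCI Developmental Therapeutics Program in vitro 60-line cancer screen. Tumour lines were maintained in RPMI 1640 containing 5% FBS and 2 mM L-glutamine. Cells were inoculated at 5000–40 000 cells/well according to each line's doubling time before drug exposure.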

[7] = Cytotoxicity against human UO31 cells after 48 hrs by SRB assay; format: functional; settings: UO-31, 48 h; in short: as §1
[8] = test system: BT-549; experiment: Cytotoxicity against human BT549 cells after 48 hrs by SRB assay; format: functional; settings: BT-549, 48 h; in short: as §3
[9] = test system: HCT-116; experiment: Cytotoxicity against human HCT116 cells after 48 hrs by SRB assay; format: functional; settings: HCT-116, 48 h; in short: as §3
[10] = Cytotoxicity against human Hs578T cells after 48 hrs by SRB assay; format: functional; settings: Hs-578T; in short: as §3
[11] = Cytotoxicity against human UACC257 cells after 48 hrs by SRB assay; format: functional; settings: UACC-257, 48 h; in short: as §1
[12] = Cytotoxicity against human NCI-ADR-RES cells after 48 hrs by SRB assay; format: functional; in short: as §2
[13] = test system: IGROV-1; experiment: Cytotoxicity against human IGROV1 cells after 48 hrs by SRB assay; format: functional; settings: IGROV-1, 48 h; in short: as §3
[14] = test system: MDA-MB-435; experiment: Cytotoxicity against human MDA-MB-435 cells after 48 hrs by SRB assay; format: functional; settings: MDA-MB-435, 48 h; in short: as §2
[15] = Cytotoxicity against human EKVX cells after 48 hrs by SRB assay; format: functional; in short: as §3
[16] = test system: HT-29; experiment: Cytotoxicity against human HT-29 cells after 48 hrs by SRB assay; format: functional; settings: HT-29, 48 h; in short: as §3
[17] = test system: ACHN; experiment: Cytotoxicity against human ACHN cells after 48 hrs by SRB assay; format: functional; in short: as §3
[18] = Cytotoxicity against human UACC62 cells after 48 hrs by SRB assay; format: functional; settings: UACC-62, 48 h; in short: as §1
[19] = test system: RPMI-8226; experiment: Cytotoxicity against human RPMI8226 cells after 48 hrs by SRB assay; format: functional; settings: RPMI-8226, 48 h; in short: as §2
[20] = test system: U-251; experiment: Cytotoxicity against human U251 cells after 48 hrs by SRB assay; format: functional; settings: U-251, 48 h; in short: as §1
[21] = test system: SW-620; experiment: Cytotoxicity against human SW620 cells after 48 hrs by SRB assay; format: functional; settings: SW-620, 48 h; in short: as §1
[22] = test system: PC-3; experiment: Cytotoxicity against human PC3 cells after 48 hrs by SRB assay; format: functional; settings: PC-3, 48 h; in short: as §2
[23] = test system: COLO 205; experiment: Cytotoxicity against human COLO205 cells after 48 hrs by SRB assay; format: functional; settings: COLO 205, 48 h; in short: as §3
[24] = Cytotoxicity against human HCT15 cells after 48 hrs by SRB assay; format: functional; settings: HCT-15, 48 h; in short: as §3
[25] = test system: HOP-62; experiment: Cytotoxicity against human HOP62 cells after 48 hrs by SRB assay; format: functional; settings: HOP-62, 48 h; in short: as §3
[26] = test system: NCI-H522; experiment: Cytotoxicity against human NCI-H522 cells after 48 hrs by SRB assay; format: functional; settings: NCI-H522, 48 h; in short: as §2
[27] = test system: TK-10; experiment: Cytotoxicity against human TK10 cells after 48 hrs by SRB assay; format: functional; settings: TK-10, 48 h; in short: as §1
[28] = test system: K562; experiment: Cytotoxicity against human K562 cells after 48 hrs by SRB assay; format: functional; settings: K562, 48 h; in short: as §3
[29] = test system: A549; experiment: Cytotoxicity against human A549 cells after 48 hrs by SRB assay; format: functional; settings: A549, 48 h; in short: as §3
[30] = test system: LOX IMVI; experiment: Cytotoxicity against human LOXIMVI cells after 48 hrs by SRB assay; format: functional; in short: as §3
[31] = Cytotoxicity against human OVCAR3 cells after 48 hrs by SRB assay; format: functional; settings: OVCAR-3, 48 h; in short: as §2
[32] = test system: HOP-92; experiment: Cytotoxicity against human HOP92 cells after 48 hrs by SRB assay; format: functional; settings: HOP-92, 48 h; in short: as §3
[33] = test system: SF-295; experiment: Cytotoxicity against human SF295 cells after 48 hrs by SRB assay; format: functional; settings: SF-295, 48 h; in short: as §2
[34] = test system: HCC 2998; experiment: Cytotoxicity against human HCC2998 cells after 48 hrs by SRB assay; format: functional; settings: HCC 2998, 48 h; in short: as §3
[35] = test system: NCI-H322M; experiment: Cytotoxicity against human NCI-H322M cells after 48 hrs by SRB assay; format: functional; in short: as §2
[36] = test system: M14; experiment: Cytotoxicity against human M14 cells after 48 hrs by SRB assay; format: functional; settings: M14, 48 h; in short: as §3
[37] = Cytotoxicity against human OVCAR4 cells after 48 hrs by SRB assay; format: functional; settings: OVCAR-4, 48 h; in short: as §2
[38] = Cytotoxicity against human OVCAR5 cells after 48 hrs by SRB assay; format: functional; settings: OVCAR-5, 48 h; in short: as §2
[39] = test system: HL-60(TB); experiment: Cytotoxicity against human HL-60(TB) cells after 48 hrs by SRB assay; format: functional; settings: HL-60, 48 h; in short: as §3
[40] = Cytotoxicity against human OVCAR8 cells after 48 hrs by SRB assay; format: functional; settings: OVCAR-8, 48 h; in short: as §2
[41] = test system: SK-MEL-2; experiment: Cytotoxicity against human SK-MEL-2 cells after 48 hrs by SRB assay; format: functional; settings: SK-MEL-2, 48 h; in short: as §2
[42] = test system: RXF 393; experiment: Cytotoxicity against human RXF393 cells after 48 hrs by SRB assay; format: functional; settings: RXF 393, 48 h; in short: as §2
[43] = test system: NCI-H226; experiment: Cytotoxicity against human NCI-H226 cells after 48 hrs by SRB assay; format: functional; settings: NCI-H226, 48 h; in short: as §2
[44] = test system: MCF7; experiment: Cytotoxicity against human MCF7 cells after 48 hrs by SRB assay; format: functional; settings: MCF7, 48 h; in short: as §3
[45] = test system: NCI-H460; experiment: Cytotoxicity against human NCI-H460 cells after 48 hrs by SRB assay; format: functional; settings: NCI-H460, 48 h; in short: as §2

## CC1(C)OB(c2ccc(N(CCBr)CCOS(C)(=O)=O)cc2)OC1(C)C
[1]
  Activity: Active
[2]
  Activity: Active
[3]
  Activity: Active

## CC1(C)OB(c2ccc(N(CCCl)CCOS(C)(=O)=O)cc2)OC1(C)C
[4]
  GI50: 0.63 µM
[5]
  GI50: 15.6 µM
[1]
  Activity: Active
[6]
  GI50: 4.52 µM
[7]
  GI50: 6.18 µM
[8]
  GI50: 12 µM
[9]
  GI50: 11.1 µM
[10]
  GI50: 24.1 µM
[11]
  GI50: 13 µM
[12]
  GI50: 6.52 µM
[13]
  GI50: 13.6 µM
[2]
  Activity: Active
[14]
  GI50: 15.3 µM
[15]
  GI50: 24.5 µM
[16]
  GI50: 14.6 µM
[17]
  GI50: 3.03 µM
[18]
  GI50: 5.83 µM
[19]
  GI50: 14.7 µM
[20]
  GI50: 0.7 µM
[21]
  GI50: 11.9 µM
[22]
  GI50: 15.1 µM
[23]
  GI50: 11 µM
[24]
  GI50: 13.5 µM
[25]
  GI50: 8.85 µM
[26]
  GI50: 5.99 µM
[27]
  GI50: 18 µM
[28]
  GI50: 19 µM
[29]
  GI50: 4.98 µM
[30]
  GI50: 4.72 µM
[31]
  GI50: 13.4 µM
[32]
  GI50: 11.5 µM
[33]
  GI50: 2.99 µM
[34]
  GI50: 14.6 µM
[35]
  GI50: 28.2 µM
[36]
  GI50: 5.68 µM
[37]
  GI50: 13.9 µM
[38]
  GI50: 22.9 µM
[39]
  GI50: 3.88 µM
[40]
  GI50: 8.2 µM
[41]
  GI50: 21.5 µM
[3]
  Activity: Active
[42]
  GI50: 5.71 µM
[43]
  GI50: 10.4 µM
[44]
  GI50: 4.44 µM
[45]
  GI50: 0.49 µM

## CC1(C)OB(c2ccc(N(CCBr)CCBr)cc2)OC1(C)C
[1]
  Activity: Active
[2]
  Activity: Active
[3]
  Activity: Active
